Measurements collected from several papers.
Each line is one published result; the experiments were not run side by side. pIC50: −log10 of the molar value.
Effect on: cell growth or viability

Structure (SMILES) | cell line | test | setting | pIC50
COc1ccc(OC)c(NC(=S)NN=Cc2ccccn2)c1 | BHK | SRB | 48 h | 3.96
CN(C)CCOc1cc(NC(=O)c2cc(Cl)cc(C(=O)Nc3cc(OCCN(C)C)c4ccccc4n3)n2)nc2ccccc12 | HT-1080 | ATP luminescence | 72 h | 5.66
CCN(CC)CCCC(C)Nc1cnc(C(=O)Nc2cc(F)cc3cccnc23)cn1 (centres unmarked) | Pan02 | MTT | – | 5.37
CC(C)C[C@H](NC(=O)[C@H](Cc1ccccc1)NC(=O)c1cnccn1)B(O)O | MM.1R | ATP luminescence | 48 h | 8.05
CN1/C(=N/c2ccc(Cl)cc2)c2cc(C(N)=O)nc3c(N)c(Cl)c(N)c1c23 | HCC4017 | – | – | 4.64
O=C(Nc1ccccc1CO)c1c[nH]c2ccc(Cl)cc12 | T24 | MTT | – | 4.74
Oc1ccccc1CN=CCNc1ccnc2cc(Cl)ccc12 | CHO | MTT | – | < 3.52
NCCCOc1cc(NC(=O)c2cc(OCCN)cc(C(=O)Nc3cc(OCCCN)c4ccccc4n3)n2)nc2ccccc12 | HT-1080 | ATP luminescence | 72 h | 5.17
CC[C@H]1CN2CCc3cc(OC)c(OC)cc3[C@@H]2C[C@@H]1C[C@H]1NCCc2cc(OC)c(OC)cc21 | CHO | MTT | – | 6.60
COc1cc(Nc2nccc(-c3cnn4nc(OC)ccc34)n2)cc(C(F)(F)F)c1 | A 172 | ATP luminescence | – | 6.37
Cn1ccnc1CNCCNc1ccnc2cc(Cl)ccc12 | CHO | MTT | – | 3.62
O=C(Nc1cccc(CO)c1)c1c[nH]c2ccc(Cl)cc12 | T24 | MTT | – | 4.80
C=C(C)C(=O)Nc1ccc(-c2c(-c3ccc(Oc4nccc(C)n4)c(F)c3)c3c(N)ncnc3n2C)cc1 | SNU-16 | ATP luminescence | 96 h | 8.49
CCCCCCCCCCCC(=O)Oc1c(C)c(O)c(C(=O)/C=C/c2ccccc2)c(OC)c1C | SH-SY5Y | SRB | 72 h | < 4.30
CC(C)C[C@H](NC(=O)[C@H](Cc1ccccc1)NC(=O)c1cnccn1)B(O)O | HT-1080 | ATP luminescence | – | 7.89
CCN1C(=O)N(c2c(F)c(OC)cc(OC)c2F)Cc2cnc3[nH]c(CN4CCOCC4)cc3c21 | SNU-16 | ATP luminescence | 96 h | 8.47

Structure (SMILES) | cell line | test | setting | pIC50
COc1cc(OC)c(/C=C/S(=O)(=O)Nc2ccc(OC)c(N)c2)c(OC)c1 | NCI-H187 | trypan blue | 96 h | 8.40
NCCCOc1cc(NC(=O)c2cc(OCc3c[nH]nn3)cc(C(=O)Nc3cc(OCCCN)c4ccccc4n3)n2)nc2ccccc12 | HT-1080 | ATP luminescence | 72 h | 4.45
CC(=O)O[C@@]12CO[C@@H]1C[C@H](O)[C@@]1(C)C(=O)[C@H](O)C3=C(C)[C@@H](OC(=O)[C@H](O)[C@@H](NC(=O)OC(C)(C)C)c4ccccc4)C[C@@](O)([C@@H](OC(=O)c4ccccc4)[C@H]21)C3(C)C | HCC1937 | ATP luminescence | 72 h | < 5.60
O=C1Nc2ccccc2C1=Cc1cc2ccccc2nc1Cl | CHO | MTT | 72 h | < 4.00
CCCCCC/N=C1\c2cc(C(N)=O)nc3c(N)c(Cl)c(N)c(c23)N1C | HCC4017 | – | – | 5.54
CCN1CCN(c2ccc(Nc3cc(N(C)C(=O)Nc4c(Cl)c(OC)cc(OC)c4Cl)ncn3)cc2)CC1 | NCI-H716 | ATP luminescence | 96 h | 8.24
O=C(Nc1cc(OCCN2CCCC2)c2ccccc2n1)c1cc(OCCN2CCCC2)cc(C(=O)Nc2cc(OCCN3CCCC3)c3ccccc3n2)n1 | HT-1080 | ATP luminescence | 72 h | 5.66
CCCON(Cc1ccc(C(=O)NO)cc1)C(=O)Nc1ccccc1 | SUP-B15 | ATP luminescence | 72 h | 5.17
COc1cc(C(=O)Nc2cc(OCCN3CCCC3)c3ccccc3n2)nc(C(=O)Nc2cc(OCCN3CCCC3)c3ccccc3n2)c1 | HT-1080 | ATP luminescence | 72 h | 5.82
COc1cccc2c1C(=O)c1c(O)c3c(c(O)c1C2=O)C[C@@](O)(C(=O)CO)C[C@@H]3O[C@H]1C[C@H](N)[C@H](O)[C@H](C)O1 | BHK | SRB | 48 h | 4.44
O=C(Nc1cc(OCCN2CCCC2)c2ccccc2n1)c1cc(OCc2ccc(F)cc2)cc(C(=O)Nc2cc(OCCN3CCCC3)c3ccccc3n2)n1 | HT-1080 | ATP luminescence | 72 h | 5.07
O=C1Nc2ccccc2C1=Cc1cc2ccc(Cl)cc2nc1Cl | CHO | MTT | 72 h | 4.41
C#CCOc1cc(C(=O)Nc2cc(OCCN)c3ccccc3n2)nc(C(=O)Nc2cc(OCCN)c3ccccc3n2)c1 | HT-1080 | ATP luminescence | 72 h | 5.33
Cc1cc(C)cc(COc2cc3c(cc2OCc2cc(C)cc(C)c2)[C@H]2C[C@](O)(Cc4cn(Cc5ccncc5)nn4)C[C@H](C)N2CC3)c1 | GES1 | MTT | 48 h | 5.59
NCCCOc1cc(NC(=O)c2cc(Cl)cc(C(=O)Nc3cc(OCCCN)c4ccccc4n3)n2)nc2ccccc12 | HT-1080 | ATP luminescence | 72 h | 6.22
Cc1cc(C)cc(COc2cc3c(cc2OCc2cc(C)cc(C)c2)[C@H]2C[C@](O)(Cc4cn(Cc5ccc(-c6ccccc6)cc5)nn4)C[C@H](C)N2CC3)c1 | GES1 | MTT | 48 h | 5.65
